Assay results from ChEMBL document CHEMBL2417407, “Regioselective synthesis of phenanthrenes and evaluation of their anti-oxidant based anti-inflammatory potential” (Eur J Med Chem, 2013).
≈ marks a conversion by molar mass, not a printed value.

Tests used:
THP-1 [1] = assay: Antiinflammatory activity in human THP1 cells assessed as inhibition of LPS-stimulated TNF-alpha release incubated for 1 hr prior to LPS challenge measured after 24 hrs by sandwich ELISA; format: functional, cell-based
Method in brief: (§1)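 THP-1 cells were grown in RPMI 1640 with 10% heat-inactivated FBS, 1% non-essential amino acids, 1% glutamine, penicillin and streptomycin at 37 °C under 5% CO2. They were seeded at 2 × 10⁵ cells/well and pretreated with compound for 1 h in serum-free medium. LPS (E. coli O55:B5, 250 ng/mL) was then added for 24 h at 37 °C. Supernatant TNF-α was measured by sandwich ELISA, with LPS-stimulated cells taken as 0% inhibition. Triplicates, two independent experiments.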

THP-1 [2] = assay: Antiinflammatory activity in human THP1 cells assessed as inhibition of LPS-stimulated TNF-alpha release at 1 uM incubated for 1 hr prior to LPS challenge measured after 24 hrs by sandwich ELISA relative to untreated control; format: functional; method in brief: as §1
[3] = Antioxidant activity assessed as galvinoxyl free radical scavenging activity after 20 mins; format: functional
THP-1 [4] = assay: Cytotoxicity against human THP1 cells assessed as cell viability at 1 uM after 24 hrs by CCK-8 assay relative to untreated control; format: cell-based; settings: thp-1, 24 h
Method in brief: (§2)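 THP-1 cells were seeded at 2 × 10⁵ cells/well and exposed to compound in serum-free medium for 24 h at 37 °C under 5% CO2. CCK-8 reagent was then added for 2 h and absorbance was read at 450 nm. Relative viability was calculated as absorbance of treated cells divided by absorbance of untreated cells. Triplicates, two independent experiments.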

THP-1 [5] = assay: Cytotoxicity against human THP1 cells assessed as cell viability at 100 uM after 24 hrs by CCK-8 assay relative to untreated control; format: cell-based; settings: thp-1, 24 h; method in brief: as §2
THP-1 [6] = assay: Antiinflammatory activity in human THP1 cells assessed as inhibition of LPS-stimulated TNF-alpha release at 10 uM incubated for 1 hr prior to LPS challenge measured after 24 hrs by sandwich ELISA relative to untreated control; format: functional; method in brief: as §1
THP-1 [7] = assay: Antiinflammatory activity in human THP1 cells assessed as inhibition of LPS-stimulated TNF-alpha release at 50 uM incubated for 1 hr prior to LPS challenge measured after 24 hrs by sandwich ELISA relative to untreated control; format: functional; method in brief: as §1
[8] = test system: Radical scavenging activity; assay: Antioxidant activity assessed as DPPH free radical scavenging activity after 30 mins; format: functional
Method in brief: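 Compound solution was mixed with 316 µM DPPH solution, giving final compound concentrations of 1, 5, 12.5, 25, 50 and 100 µg/mL. The mixture was shaken 1 min and incubated at 37 °C for 30 min. Absorbance was read at 517 nm and percent scavenging was calculated as [1 − (A1 − A2)/A0] × 100.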

THP-1 [9] = assay: Cytotoxicity against human THP1 cells assessed as cell viability at 10 uM after 24 hrs by CCK-8 assay relative to untreated control; format: cell-based; settings: thp-1, 24 h; method in brief: as §2
THP-1 [10] = assay: Antiinflammatory activity in human THP1 cells assessed as inhibition of LPS-stimulated TNF-alpha release at 100 uM incubated for 1 hr prior to LPS challenge measured after 24 hrs by sandwich ELISA relative to untreated control; format: functional; method in brief: as §1
[11] = Antioxidant activity assessed as ABTS free radical scavenging activity after 1 min; format: functional
Method in brief: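 ABTS radical cation was generated from 7 mM ABTS stock and 2.45 mM potassium persulfate (final) left 16 h in the dark at room temperature. Working solution (1.0 mL) was added to the compound in methanol, giving final 1–100 µg/mL. Absorbance at 734 nm was read after exactly 1 min. Percent scavenging was calculated from absorbances as in the DPPH assay.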

THP-1 [12] = assay: Cytotoxicity against human THP1 cells assessed as cell viability at 50 uM after 24 hrs by CCK-8 assay relative to untreated control; format: cell-based; settings: thp-1, 24 h; method in brief: as §2

Row | Structure (SMILES) | inhibition (THP-1 [1]) | inhibition at 1 µM (THP-1 [2]) | IC50 [3] | fold change (FC) (THP-1 [4]) | fold change (FC) (THP-1 [5]) | inhibition at 10 µM (THP-1 [6]) | inhibition at 50 µM (THP-1 [7]) | IC50 [8] | fold change (FC) (THP-1 [9]) | inhibition at 100 µM (THP-1 [10]) | IC50 [11] | fold change (FC) (THP-1 [12])
1 | COc1ccc2c(c1O)CCc1cc(O)cc(OC)c1-2 | Dose-dependent effect | 19.5% | 17.04 µg/mL (≈ 62.6 µM) | 1.3 | 1 | 31% | 70% | 32.5 µg/mL (≈ 119 µM) | 1.3 | 83% | 15.62 µg/mL (≈ 57.4 µM) | 1.2
2 | O=C1O[C@H]([C@@H](O)CO)C(O)=C1O [ASCORBIC ACID] | – | – | 5.23 µg/mL (≈ 29.7 µM) | – | – | – | – | 15.12 µg/mL (≈ 85.8 µM) | – | – | 29.17 µg/mL (≈ 166 µM) | –
3 | c1ccc2c(c1)CCc1ccccc1-2 | – | 0% | > 100 µg/mL | 1.6 | 1.2 | 0% | 5% | > 100 µg/mL | 1.5 | 14.5% | > 100 µg/mL | 1.3
4 | COc1cc2c(c(OC)c1O)-c1ccc(O)cc1CC2 [FLAVANTHRIDIN] | Dose-dependent effect | 8% | 11.66 µg/mL (≈ 42.8 µM) | 1.4 | 1.2 | 17.5% | 47% | 10.28 µg/mL (≈ 37.8 µM) | 1.4 | 64% | 11.72 µg/mL (≈ 43 µM) | 1.3
5 | c1ccc2c(c1)ccc1ccccc12 [PHENANTHRENE] | – | 0% | > 100 µg/mL | 1.4 | 1.1 | 0% | 6% | > 100 µg/mL | 1.3 | 8.5% | > 100 µg/mL | 1.2
6 | COc1cc2ccc3cc(O)ccc3c2c(OC)c1O | Dose-dependent effect | 3.5% | 11.79 µg/mL (≈ 43.6 µM) | 1.4 | 1 | 15.5% | 34% | 11.18 µg/mL (≈ 41.4 µM) | 1.3 | 67.5% | 13.39 µg/mL (≈ 49.5 µM) | 1.1
7 | COc1cc(/C=C/C(=O)CC(=O)/C=C/c2ccc(O)c(OC)c2)ccc1O [CURCUMIN] | Dose-dependent effect | 1.5% | 17.03 µg/mL (≈ 46.2 µM) | 1.8 | 0.5 | 38% | 95.5% | 11.41 µg/mL (≈ 31 µM) | 1.5 | 102% | 28.3 µg/mL (≈ 76.8 µM) | 0.9
8 | Cc1cc(C(C)(C)C)c(O)c(C(C)(C)C)c1 [BUTYLATED HYDROXYTOLUENE] | – | – | 43.7 µg/mL (≈ 198 µM) | – | – | – | – | 31.51 µg/mL (≈ 143 µM) | – | – | 36.11 µg/mL (≈ 164 µM) | –
9 | COc1cc(O)c2c(c1)CCc1c-2ccc(OC)c1O | Dose-dependent effect | 9% | 17.97 µg/mL (≈ 66 µM) | 1.5 | 1.1 | 30% | 79% | 27.8 µg/mL (≈ 102 µM) | 1.4 | 94% | 16.98 µg/mL (≈ 62.4 µM) | 1.2
10 | Oc1cc(O)c2c(c1)OC(c1ccc(O)c(O)c1)C(O)C2 (stereo unspecified) [CATECHIN] | – | – | 18.03 µg/mL (≈ 62.1 µM) | – | – | – | – | 15.6 µg/mL (≈ 53.7 µM) | – | – | 11.46 µg/mL (≈ 39.5 µM) | –
